Where “and” joins values, the source holds several entries; their conditions need not be identical. Equal values may be shown once.
Legend:
DEGR-FXIa = DEGR-FXIa (Homo sapiens, UniProt P03951); assay: Salt dependence of affinity of DEGR-FXIa; format: binding
Procedure, shortened: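 DEGR-factor XIa (250 nM) was titrated with ligand solutions at 37 °C in 50 mM Tris-HCl pH 7.4, 0.1% PEG8000, at 25, 50, 100 or 150 mM NaCl. Dansyl fluorescence was read at 547 nm (excitation 345 nm), and a quadratic fit gave KD,obs. […] At least two experiments were run.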

human factor XIa = human factor XIa (Homo sapiens, UniProt P03951); assay: Fluorescence-based binding affinity, intrinsic tryptophan fluorescence; conditions: pH 7.4, 37 °C
Procedure, shortened: (§1)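 Human plasma factor XI or factor XIa (105 nM) was titrated at 37 °C with aliquots of 200–250 μM aqueous ligand in 50 mM Tris-HCl pH 7.4, 150 mM NaCl, 0.1% PEG8000. Intrinsic tryptophan fluorescence (λEX 280 nm) was followed. ΔF/F0 versus ligand concentration was fitted to a quadratic binding equation for KD and ΔFMAX.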

factor XI (zymogen) = factor XI (zymogen) (Homo sapiens, UniProt P03951); format: binding; conditions: intrinsic tryptophan fluorescence, pH 7.4, 37 °C
Procedure, shortened: as §1

DEGR-factor XIa = DEGR-factor XIa (Homo sapiens, UniProt P03951); assay: Fluorescence-based binding affinity, dansyl fluorescence; conditions: saturating ligand, λEX 345 nm
Chain of DEGR-factor XIa (P03951 19-387 limits assumed): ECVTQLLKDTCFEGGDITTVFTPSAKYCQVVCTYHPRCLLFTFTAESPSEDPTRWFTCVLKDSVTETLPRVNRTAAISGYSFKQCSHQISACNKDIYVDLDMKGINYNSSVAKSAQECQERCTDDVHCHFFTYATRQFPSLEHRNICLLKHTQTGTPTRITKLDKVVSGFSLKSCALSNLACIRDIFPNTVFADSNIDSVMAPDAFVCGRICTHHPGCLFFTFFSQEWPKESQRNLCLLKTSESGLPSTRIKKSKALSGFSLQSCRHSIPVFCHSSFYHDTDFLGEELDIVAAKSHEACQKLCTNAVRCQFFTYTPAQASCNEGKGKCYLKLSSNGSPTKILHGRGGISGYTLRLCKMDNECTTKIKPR
Chain of DEGR-factor XIa (P03951 388-625 limits assumed): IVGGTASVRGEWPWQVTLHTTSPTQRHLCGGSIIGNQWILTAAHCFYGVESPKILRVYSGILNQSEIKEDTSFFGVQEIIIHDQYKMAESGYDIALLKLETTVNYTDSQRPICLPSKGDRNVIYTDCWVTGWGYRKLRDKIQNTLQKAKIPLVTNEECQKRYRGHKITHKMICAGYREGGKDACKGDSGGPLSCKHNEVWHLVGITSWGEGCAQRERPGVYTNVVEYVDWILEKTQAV

Chain of DEGR-FXIa (P03951 19-387 limits assumed): as the sequence (P03951 19-387 limits assumed) above
Chain of DEGR-FXIa (P03951 388-625 limits assumed): as the sequence (P03951 388-625 limits assumed) above
Chain of human factor XIa (P03951 19-387 limits assumed): as the sequence (P03951 19-387 limits assumed) above
Chain of human factor XIa (P03951 388-625 limits assumed): as the sequence (P03951 388-625 limits assumed) above
Chain of factor XI (zymogen) (P03951 19-625): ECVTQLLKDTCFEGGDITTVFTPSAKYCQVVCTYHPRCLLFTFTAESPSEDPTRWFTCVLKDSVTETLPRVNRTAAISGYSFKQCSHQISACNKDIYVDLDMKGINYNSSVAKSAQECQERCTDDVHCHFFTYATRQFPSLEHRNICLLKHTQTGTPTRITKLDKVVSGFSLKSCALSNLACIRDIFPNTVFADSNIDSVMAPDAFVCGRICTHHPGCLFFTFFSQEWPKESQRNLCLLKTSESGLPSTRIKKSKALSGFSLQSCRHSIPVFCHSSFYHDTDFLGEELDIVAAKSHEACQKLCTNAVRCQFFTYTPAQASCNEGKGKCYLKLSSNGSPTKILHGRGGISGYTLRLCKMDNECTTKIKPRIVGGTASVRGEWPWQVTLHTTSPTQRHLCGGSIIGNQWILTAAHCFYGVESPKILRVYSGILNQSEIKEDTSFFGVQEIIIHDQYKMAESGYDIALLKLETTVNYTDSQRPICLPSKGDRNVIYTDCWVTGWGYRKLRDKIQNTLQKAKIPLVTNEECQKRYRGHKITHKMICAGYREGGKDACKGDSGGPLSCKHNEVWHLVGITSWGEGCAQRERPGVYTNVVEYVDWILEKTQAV

## heparin octasaccharide [H8]
DEGR-FXIa; pH 7.4, 37 °C
  Z (number of ion-pairs formed): 0.64 ± 0.04
  intercept of log KD,obs versus log[Na]: –5.00 ± 0.04
  slope of log KD,obs versus log[Na]: 0.52 ± 0.03
  ΔG0NI (binding energy due to nonionic forces): 7.08 kcal/mol and 7.1 ± 0.02 kcal/mol
  ΔG0NI (nonionic binding energy contribution to the total): 90.5%
DEGR-FXIa; pH 7.4, I 0.15
  ΔG0I (binding energy due to ionic forces): 0.75 kcal/mol
DEGR-FXIa; read-out: KD,NI (nonionic affinity), dissociation constant at [Na+] = 1 M
  Kd: 10100 ± 400 nM
Human factor XIa
  Kd: 900 ± 200 nM
  ΔFMAX: –68 ± 2%
Factor XI (zymogen)
  Kd: 1800 ± 400 nM
DEGR-factor XIa
  blue-shift of emission wavelength of DEGR-FXIa: ~3 nm
